# Measured values: ChEMBL document CHEMBL4689842, “EUbOPEN Chemogenomics Library wave 1” (2021)
# System: HEK-293T
# Assay: Multiplex assay against HEK293T;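 on Population Tubulin-Different-Phenotype (%): share of the cells with healthy nuclei that show this phenotype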
# Assay type: toxicity, cell-based
# Details: human
# Summary of the method: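 Tubulin, mitochondrial-mass and membrane-permeability phenotypes are per cents of healthy-nucleus cells. Cells were gated by CellPathfinder machine learning into Hoechst high-intensity objects or normal cells, normal cells into healthy, pyknosed or fragmented nuclei, and pyknosed cells into mitotic or apoptotic. Before that, live cells stained at seeding with Hoechst33342, BioTracker Green Microtubule Cytoskeleton Dye, MitoTracker Red and Annexin V Alexa Fluor 680 were imaged on a CQ1 microscope at 37°C and 5% CO2 after compound addition.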
# [1] = 12 h, 1 µM, compound concentration 1 uM, replicate 1
# [2] = 12 h, 1 µM, compound concentration 1 uM, replicate 2
# [3] = 12 h, 10 µM, compound concentration 10 uM, replicate 1
# [4] = 12 h, 10 µM, compound concentration 10 uM, replicate 2
# [5] = 24 h, 1 µM, compound concentration 1 uM, replicate 1
# [6] = 24 h, 1 µM, compound concentration 1 uM, replicate 2
# [7] = 24 h, 10 µM, compound concentration 10 uM, replicate 1
# [8] = 24 h, 10 µM, compound concentration 10 uM, replicate 2
compound,measurement,setting,value
CN(C)C/C=C/C(=O)Nc1cc2c(Nc3ccc(F)c(Cl)c3)ncnc2cc1O[C@H]1CCOC1.O=C(O)/C=C\C(=O)O.O=C(O)/C=C\C(=O)O [AFATINIB DIMALEATE],Population Apoptotic (%),[1],26%
same,Population Fragmented Nuclei (%),[1],23%
same,Population Healthy Nuclei (%),[1],54%
same,Population Hoechst High Intensity Objects (%),[1],15%
same,Population Membrane Permeable-Phenotype (%),[1],5%
same,Population Mitochondria Different-Phenotype (%),[1],4%
same,Population Mitotic Cells (%),[1],73%
same,Population Normal (%),[1],84%
same,Population Pyknosed Nuclei (%),[1],22%
same,Population Tubulin-Different-Phenotype (%),[1],5%
same,Total Cell Count,[1],581
same,Population Apoptotic (%),[2],16%
same,Population Fragmented Nuclei (%),[2],6%
same,Population Healthy Nuclei (%),[2],87%
same,Population Hoechst High Intensity Objects (%),[2],3%
same,Population Membrane Permeable-Phenotype (%),[2],4%
same,Population Mitochondria Different-Phenotype (%),[2],13%
same,Population Mitotic Cells (%),[2],83%
same,Population Normal (%),[2],96%
same,Population Pyknosed Nuclei (%),[2],5%
same,Population Tubulin-Different-Phenotype (%),[2],10%
same,Total Cell Count,[2],1304
same,Population Apoptotic (%),[3],23%
same,Population Fragmented Nuclei (%),[3],17%
same,Population Healthy Nuclei (%),[3],32%
same,Population Hoechst High Intensity Objects (%),[3],18%
same,Population Membrane Permeable-Phenotype (%),[3],17%
same,Population Mitochondria Different-Phenotype (%),[3],35%
same,Population Mitotic Cells (%),[3],76%
same,Population Normal (%),[3],81%
same,Population Pyknosed Nuclei (%),[3],50%
same,Population Tubulin-Different-Phenotype (%),[3],82%
same,Total Cell Count,[3],647
same,Population Apoptotic (%),[4],17%
same,Population Fragmented Nuclei (%),[4],3%
same,Population Healthy Nuclei (%),[4],53%
same,Population Hoechst High Intensity Objects (%),[4],4%
same,Population Membrane Permeable-Phenotype (%),[4],9%
same,Population Mitochondria Different-Phenotype (%),[4],64%
same,Population Mitotic Cells (%),[4],82%
same,Population Normal (%),[4],96%
same,Population Pyknosed Nuclei (%),[4],42%
same,Population Tubulin-Different-Phenotype (%),[4],97%
same,Total Cell Count,[4],999
same,Population Apoptotic (%),[5],25%
same,Population Fragmented Nuclei (%),[5],17%
same,Population Healthy Nuclei (%),[5],71%
same,Population Hoechst High Intensity Objects (%),[5],10%
same,Population Membrane Permeable-Phenotype (%),[5],6%
same,Population Mitochondria Different-Phenotype (%),[5],3%
same,Population Mitotic Cells (%),[5],74%
same,Population Normal (%),[5],89%
same,Population Pyknosed Nuclei (%),[5],11%
same,Population Tubulin-Different-Phenotype (%),[5],7%
same,Total Cell Count,[5],598
same,Population Apoptotic (%),[6],12%
same,Population Fragmented Nuclei (%),[6],20%
same,Population Healthy Nuclei (%),[6],76%
same,Population Hoechst High Intensity Objects (%),[6],3%
same,Population Membrane Permeable-Phenotype (%),[6],4%
same,Population Mitotic Cells (%),[6],87%
same,Population Normal (%),[6],96%
same,Population Pyknosed Nuclei (%),[6],3%
same,Population Tubulin-Different-Phenotype (%),[6],9%
same,Total Cell Count,[6],2098
same,Population Apoptotic (%),[7],39%
same,Population Fragmented Nuclei (%),[7],23%
same,Population Healthy Nuclei (%),[7],34%
same,Population Hoechst High Intensity Objects (%),[7],19%
same,Population Membrane Permeable-Phenotype (%),[7],10%
same,Population Mitochondria Different-Phenotype (%),[7],58%
same,Population Mitotic Cells (%),[7],60%
same,Population Normal (%),[7],80%
same,Population Pyknosed Nuclei (%),[7],42%
same,Population Tubulin-Different-Phenotype (%),[7],77%
same,Total Cell Count,[7],637
same,Population Apoptotic (%),[8],25%
same,Population Fragmented Nuclei (%),[8],12%
same,Population Healthy Nuclei (%),[8],55%
same,Population Hoechst High Intensity Objects (%),[8],9%
same,Population Membrane Permeable-Phenotype (%),[8],6%
same,Population Mitochondria Different-Phenotype (%),[8],69%
same,Population Mitotic Cells (%),[8],74%
same,Population Normal (%),[8],90%
same,Population Pyknosed Nuclei (%),[8],32%
same,Population Tubulin-Different-Phenotype (%),[8],90%
same,Total Cell Count,[8],1048
CC(C)(C)c1cnc(CSc2cnc(NC(=O)C3CCNCC3)s2)o1 [BMS-387032],Population Apoptotic (%),[1],25%
same,Population Fragmented Nuclei (%),[1],21%
same,Population Healthy Nuclei (%),[1],51%
same,Population Hoechst High Intensity Objects (%),[1],19%
same,Population Membrane Permeable-Phenotype (%),[1],3%
same,Population Mitochondria Different-Phenotype (%),[1],8%
same,Population Mitotic Cells (%),[1],74%
same,Population Normal (%),[1],80%
same,Population Pyknosed Nuclei (%),[1],27%
same,Population Tubulin-Different-Phenotype (%),[1],4%
same,Total Cell Count,[1],507
same,Population Apoptotic (%),[2],21%
same,Population Fragmented Nuclei (%),[2],4%
same,Population Healthy Nuclei (%),[2],85%
same,Population Hoechst High Intensity Objects (%),[2],4%
same,Population Membrane Permeable-Phenotype (%),[2],1%
same,Population Mitochondria Different-Phenotype (%),[2],25%
same,Population Mitotic Cells (%),[2],78%
same,Population Normal (%),[2],95%
same,Population Pyknosed Nuclei (%),[2],10%
same,Population Tubulin-Different-Phenotype (%),[2],13%
same,Total Cell Count,[2],981
same,Population Apoptotic (%),[3],23%
same,Population Fragmented Nuclei (%),[3],15%
same,Population Healthy Nuclei (%),[3],51%
same,Population Hoechst High Intensity Objects (%),[3],21%
same,Population Membrane Permeable-Phenotype (%),[3],4%
same,Population Mitochondria Different-Phenotype (%),[3],17%
same,Population Mitotic Cells (%),[3],76%
same,Population Normal (%),[3],78%
same,Population Pyknosed Nuclei (%),[3],33%
same,Population Tubulin-Different-Phenotype (%),[3],27%
same,Total Cell Count,[3],549
same,Population Apoptotic (%),[4],24%
same,Population Fragmented Nuclei (%),[4],2%
same,Population Healthy Nuclei (%),[4],86%
same,Population Hoechst High Intensity Objects (%),[4],10%
same,Population Membrane Permeable-Phenotype (%),[4],1%
same,Population Mitochondria Different-Phenotype (%),[4],42%
same,Population Mitotic Cells (%),[4],75%
same,Population Normal (%),[4],90%
same,Population Pyknosed Nuclei (%),[4],10%
same,Population Tubulin-Different-Phenotype (%),[4],58%
same,Total Cell Count,[4],880
same,Population Apoptotic (%),[5],27%
same,Population Fragmented Nuclei (%),[5],21%
same,Population Healthy Nuclei (%),[5],53%
same,Population Hoechst High Intensity Objects (%),[5],20%
same,Population Membrane Permeable-Phenotype (%),[5],6%
same,Population Mitochondria Different-Phenotype (%),[5],9%
same,Population Mitotic Cells (%),[5],72%
same,Population Normal (%),[5],79%
same,Population Pyknosed Nuclei (%),[5],24%
same,Population Tubulin-Different-Phenotype (%),[5],9%
same,Total Cell Count,[5],451
same,Population Apoptotic (%),[6],22%
same,Population Fragmented Nuclei (%),[6],6%
same,Population Healthy Nuclei (%),[6],87%
same,Population Hoechst High Intensity Objects (%),[6],8%
same,Population Membrane Permeable-Phenotype (%),[6],1%
same,Population Mitochondria Different-Phenotype (%),[6],22%
same,Population Mitotic Cells (%),[6],77%
same,Population Normal (%),[6],91%
same,Population Pyknosed Nuclei (%),[6],5%
same,Population Tubulin-Different-Phenotype (%),[6],17%
same,Total Cell Count,[6],934
same,Population Apoptotic (%),[7],27%
same,Population Fragmented Nuclei (%),[7],16%
same,Population Healthy Nuclei (%),[7],45%
same,Population Hoechst High Intensity Objects (%),[7],23%
same,Population Membrane Permeable-Phenotype (%),[7],1%
same,Population Mitochondria Different-Phenotype (%),[7],34%
same,Population Mitotic Cells (%),[7],72%
same,Population Normal (%),[7],76%
same,Population Pyknosed Nuclei (%),[7],38%
same,Population Tubulin-Different-Phenotype (%),[7],30%
same,Total Cell Count,[7],494
same,Population Apoptotic (%),[8],31%
same,Population Fragmented Nuclei (%),[8],3%
same,Population Healthy Nuclei (%),[8],83%
same,Population Hoechst High Intensity Objects (%),[8],14%
same,Population Membrane Permeable-Phenotype (%),[8],0%
same,Population Mitochondria Different-Phenotype (%),[8],54%
same,Population Mitotic Cells (%),[8],68%
same,Population Normal (%),[8],85%
same,Population Pyknosed Nuclei (%),[8],13%
same,Population Tubulin-Different-Phenotype (%),[8],61%
same,Total Cell Count,[8],828
